High-throughput results: PubChem, Broad Institute
A selection: hits, their analogues and other compounds. The true share with any hit is near 1.6%.
PvdQ inh – P. aeruginosa PvdQ acylase inhibition; purified PvdQ acylase, fluorescence plate reader; inhibition, % at 10 µM; 340,000 tested, 0.063% active; AID 488965; in the data active = inhibition above about 30%, passing the limit was not always enough;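 also: 0% = vehicle neutral wells and 100% = reference inhibitor wells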
S100A4 inh HTS – S100A4-myosin IIA interaction inhibition; S100A4/TAMRA-MyoIIA peptide fluorescence polarization; inhibition, % at 10.7 µM; 360,000 tested, 0.14% active; AID 652163;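 active = mean inhibition of at least 70% across replicates, with every replicate also reaching that level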
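Material: S100A4 monomer protein | Medium: HEPES pH 7.2 with CaCl2, KCl, NaCl, DTT, Triton | Reagent: Labelled myosin peptide probe, 5 nM | Doses: One dose per compound | Times: 5 min incubation before reading | Benchmarks: Neutral control DMSO, positive control TFP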
SR-BI DiI inh – blocks mouse SR-BI lipid uptake from DiI-HDL. Q61009. ldlA[mSR-BI] CHO cells, DiI-HDL uptake fluorescence, 3 h. inhibition, % at 12.5 µM. 320,000 tested, 0.96% active. AID 488896;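 active = mean replicate inhibition of at least 70% and a set share of replicates each scoring 70 or more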;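 also: 0% = median of neutral control wells and 100% = median of positive control wells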
Target sequence (Q61009 whole entry, looked up): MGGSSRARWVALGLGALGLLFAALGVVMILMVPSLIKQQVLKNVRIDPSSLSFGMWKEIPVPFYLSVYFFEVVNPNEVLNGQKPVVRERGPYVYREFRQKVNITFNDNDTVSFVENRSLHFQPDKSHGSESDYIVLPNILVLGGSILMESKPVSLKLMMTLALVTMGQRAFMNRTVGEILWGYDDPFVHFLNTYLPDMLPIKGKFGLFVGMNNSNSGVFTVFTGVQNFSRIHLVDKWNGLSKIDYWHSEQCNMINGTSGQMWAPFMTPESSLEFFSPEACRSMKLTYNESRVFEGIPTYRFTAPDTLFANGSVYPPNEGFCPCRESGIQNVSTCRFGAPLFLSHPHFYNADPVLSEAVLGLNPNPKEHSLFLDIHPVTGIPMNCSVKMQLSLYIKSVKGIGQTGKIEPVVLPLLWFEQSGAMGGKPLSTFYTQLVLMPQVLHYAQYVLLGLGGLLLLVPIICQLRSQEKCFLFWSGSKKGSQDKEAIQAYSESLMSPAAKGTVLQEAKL
RAD54 inh – RAD54 (human) branch migration inhibition | Q92698 | RAD54 Holliday junction branch migration, FAM/BHQ fluorescence | inhibition, % at 10.4 µM | 360,000 tested, 0.14% active | AID 602329;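 active = mean normalized replicate activity at least 40 and at least half of replicates scoring 40 or more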;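 also: 0% = median of neutral control wells and 100% = median of positive control wells; inhibitors cause a drop in the FAM fluorescence signal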
SR-BI uptake up – enhances SR-BI lipid uptake from DiI-HDL. CHO ldlA[mSR-BI] cells, DiI-HDL uptake fluorescence, 3 h; 100 = double the neutral-control signal. activation, % at 12.5 µM. 320,000 tested, 0.096% active. AID 504775;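 active = mean replicate activation of at least 60% and every replicate at or above 60%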;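 also: 0% = median plate neutral-control signal and 100% = twice that signal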
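Assay system: CHO ldlA[mSR-BI] cells, LDL receptor-null, SR-BI overexpressing; medium: Ham's F12 with 0.5% BSA, HEPES 25 mM, pH 7.4; also added: DiI-HDL 10 µg/mL; timing: 3 h uptake period with compound, 37 °C; signal: DiI fluorescence, bottom read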
dFosB act-1 – activators of mouse delta FosB homodimer; 340,000 tested, 0.99% active; purified delta FosB, TAMRA-CDK5 oligo fluorescence polarization; percent of positive-control signal above neutral wells; activation, % at 25 µM; AID 493131;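 active = mean activation above about 17%, with every replicate also reaching it, limit read from the data, passing the limit was not always enough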
dFosB act-2 – enhances mouse delta FosB homodimer binding to DNA. shares compounds with dFosB act-1. purified delta FosB, TAMRA-CDK5 oligo fluorescence polarization; normalised: neutral wells 0, positive control 100. activation, % at 24.9 µM. 2,400 tested, under 10 active. AID 588690;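 active = highest replicate activation at or above 34% and every replicate reaching that threshold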;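 also: higher polarization means more probe DNA bound by delta FosB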
Starred values were filed as active, the others as inactive; x = no result shown.

SMILES	PvdQ inh	S100A4 inh HTS	SR-BI DiI inh	RAD54 inh	SR-BI uptake up	dFosB act-1	dFosB act-2
O=C(O)c1ccc(Nc2c3ccccc3nc3ccccc23)cc1	-17.1	-18.4	8.1	-23.7	-8.1	1.6	x
Cc1ccc(S(=O)(=O)Nc2ccc3c(c2)C(=O)N([C@H](C)CO)C[C@@H](C)[C@@H](CN(C)C)O3)cc1	x	7.9	x	-8.2	x	x	x
COc1ccccc1N1CCN(C2=Nc3cccc4cccc2c34)CC1	3.0	-0.6	38.3	39.5	-38.3	26.1*	-0.2
O=C(Nc1ccc2oc(-c3ccncc3)nc2c1)c1ccc(F)cc1	2.8	-4.9	32.9	-5.2	-32.9	35.5*	2.8
Cc1cc(C)n(-c2nc(Nc3ccccc3)nc(-n3nc(C)cc3C)n2)n1	-5.8	-7.8	x	1.1	x	5.4	x
O=C(Cc1ccccn1)N1CC(=O)N2[C@H](C1)[C@H](c1ccc(C#CC3CCCC3)cc1)[C@@H]2CO	x	-8.4	x	x	x	x	x
Cc1c(NS(=O)(=O)c2ccc(Cl)c(C(=O)OC(C)C(=O)N3CCOCC3)c2)c(=O)n(-c2ccccc2)n1C (stereo unspecified)	-2.3	-1.8	33.2	2.1	-33.2	-5.7	x
COc1ccc(S(=O)(=O)N(C)C[C@@H]2Oc3cc(C#CC4CC4)ccc3S(=O)(=O)N([C@@H](C)CO)C[C@@H]2C)cc1	x	31.1	x	-5.5	x	x	x
O=C(NC(=S)Nc1nc(-c2cccc([N+](=O)[O-])c2)cs1)c1ccccc1Cl	-9.5	-13.1	4.3	x	-4.3	88.2*	4.6
Cc1ccc(NC(=O)CSc2nnc3c(n2)[nH]c2ccccc23)cc1	-12.7	-2.5	-12.6	4.4	12.6	-2.5	x
CC(=O)Nc1ccc(NC(=O)C2CC(=O)Nc3nc4ccccc4n32)cc1 (stereo unspecified)	13.9	-6.7	-13.9	0.3	13.9	6.3	x
CC(C)C#Cc1cnc2c(c1)C(=O)N([C@H](C)CO)C[C@H](C)[C@@H](CN(C)C(=O)C1CCC1)O2	x	0.7	x	-6.0	x	x	x
COc1ccc(OCc2nnc(NC(=O)Nc3ccc(F)cc3)s2)cc1	-1.0	x	7.5	2.5	-7.5	73.2*	-1.2
Cc1ccnc(NC(=O)CN(C)S(=O)(=O)c2cccc3nsnc23)c1	-11.6	x	-0.3	-11.8	0.3	-3.5	x
COC(=O)c1ccc(NC(=O)c2c(C(=O)Nc3ccccc3)sc3nc(C)cc(=O)n23)cc1	-14.6	30.2	-8.8	x	8.8	91.8*	0.8
O=C(Cc1ccccc1)N[C@H]1CC[C@@H](CC(=O)N2CCOCC2)O[C@H]1CO	x	0.0	x	-15.2	x	x	x
CN(C)CC(=O)Nc1ccc2c(c1)[C@@H]1C[C@H](CC(=O)NCC3CC3)O[C@H](CO)[C@@H]1O2	x	-5.5	x	-2.8	x	x	x
COc1ccc(N/C=C/C(=O)c2ccc(OC)c(OC)c2)cc1	-8.7	-8.4	50.2	-2.3	-50.2	-4.0	x
CCNC(=O)C[C@@H]1CC[C@H]2[C@H](COc3ccc(NC(=O)c4cccc(C(F)(F)F)c4)cc3C(=O)N2C)O1	x	x	x	0.0	x	x	x
C#CCOCCOCCOCCNc1nc(N2CCN(C(=O)[C@H]([C@@H](C)CC)n3cc([C@@H](N)Cc4ccc(O)cc4)nn3)CC2)nc(N2CCN(C(=O)[C@H](CCCCN)n3cc([C@@H](N)C(C)CC)nn3)CC2)n1 (stereo partly specified)	-7.5	x	-9.1	-5.9	9.1	22.9*	4.5
O=C(CC(NC(=O)C(F)(F)F)c1ccccc1)Nc1nnc(CCc2ccccc2)s1 (stereo unspecified)	3.9	-1.6	-5.2	x	5.2	19.0*	4.5
O=C(N/N=C/c1ccc2c(c1)OCO2)c1cccc(NC(=O)c2ccccc2Cl)c1	7.3	-39.5	x	2.9	x	21.3*	3.6
Cc1noc(C)c1S(=O)(=O)Nc1ccc2c(c1)C(=O)N([C@@H](C)CO)C[C@@H](C)[C@@H](CN(C)C(=O)Nc1cccc3ccccc13)O2	x	-0.9	x	-3.4	x	x	x
O=C(CCc1nc2ccccc2c(=O)[nH]1)Nc1nc(-c2cccs2)cs1	-14.3	5.8	-6.2	x	6.2	26.1*	-1.2
COCCn1c(SCC(=O)Nc2ccc(F)cc2)nc2c([nH]c3ccccc32)c1=O	-4.4	-4.3	7.1	4.0	-7.1	11.1	x
Cc1ccc(C(=O)OCC(=O)Nc2cc(F)ccc2F)cc1NC(=O)c1ccco1	-14.8	x	3.4	-5.9	-3.4	31.6*	8.2
